We go through ten compounds from PubChem BioAssay.

Activity calls are given as the source filed them.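 How the source made its calls, unless noted: active means fluorescence slope higher than the sample average by over 3 SD (cut at about -0.22 in these data, passing the limit was not always enough); inactive means the rest.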

A short description of assay [1]: inhibitors of TNFa-induced NFkB p65 translocation, primary screen, imaging, HUVEC, MLSMR starter and 10KST1 sets (AID 438;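 active means inhibition above 20% together with a positive visual image hit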;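 further: compound added about 3h40 before a 20 min TNFalpha stimulation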;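 on inhibition: signal is the nuclear over cytoplasmic p65 intensity ratio per well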). The conditions noted are these: HUVEC TNFa-induced p65 nuclear translocation; cell count: measured here: nuclei count (cytotoxicity indicator), at 2.08 µM; inhibition: at 2 µM, stronger effect = higher value, 0% TNFa-plus-vehicle, 100% no-TNFa wells.
A short description of assay [2]: inhibitors of E-selectin induction by TNFa, primary screen, imaging, HUVEC, immunofluorescence, MLSMR starter and 10KST1 sets (AID 487;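 active means visually confirmed hit in the image check and inhibition above 20%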;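 on inhibition: signal is fraction of cell area covered by stained E-selectin grains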;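 on nuclei count: 100% = median nuclei count of all wells on the same plate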). The conditions noted are these: HUVEC TNFalpha-induced E-selectin immunofluorescence imaging, at 2 µM; inhibition: stronger effect = higher value; nuclei count: measured here: cell number, toxicity.
Assay [3] in a line: DUSP6 inhibitors restoring Erk phosphorylation by chemical complementation, primary imaging in DUSP6-transfected HeLa (AID 609;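 active means compounds giving at least 50% inhibition in the cell-based MKP-3 phosphatase rescue imaging test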;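 on inhibition: phospho-Erk level distribution per well compared with pooled transfected vehicle control wells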). The conditions noted are these: HeLa MKP-3 transfected, phospho-Erk imaging KS statistic, at 10 µM, cells stimulated with TPA for 15 min.
For assay [4], the target named is Dual specificity protein phosphatase 6 (Homo sapiens) (UniProt Q16828). Described as above. The conditions noted are these: HeLa MKP-3 transfected, phospho-Erk imaging KS statistic; at 10 µM; stronger effect = higher value; cells stimulated with TPA for 15 min.
Chain of Dual specificity protein phosphatase 6 (Homo sapiens) (Q16828 whole entry, looked up): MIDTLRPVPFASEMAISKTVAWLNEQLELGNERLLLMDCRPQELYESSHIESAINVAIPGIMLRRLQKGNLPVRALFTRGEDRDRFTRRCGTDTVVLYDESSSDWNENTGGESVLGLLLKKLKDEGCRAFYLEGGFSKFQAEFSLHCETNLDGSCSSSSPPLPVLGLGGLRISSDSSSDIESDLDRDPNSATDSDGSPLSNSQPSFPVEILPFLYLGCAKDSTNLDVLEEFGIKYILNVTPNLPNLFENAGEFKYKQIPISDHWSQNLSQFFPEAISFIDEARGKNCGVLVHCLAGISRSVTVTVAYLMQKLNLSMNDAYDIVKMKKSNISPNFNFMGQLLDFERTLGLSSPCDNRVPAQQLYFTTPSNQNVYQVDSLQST
The target in assay [5] is Voltage-gated potassium channel subunit beta-2 (Rattus norvegicus) (UniProt P62483). The experiment in a line: KvBeta enzyme negative modulators, primary screen, biochemical, NADPH fluorescence (AID 622).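 Further: slope of raw intensity against log time taken from 70 to 1610 s.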 The conditions noted are these: recombinant KvBeta, 4-cyanobenzaldehyde reduction, at 10 µM, stronger effect = higher value.
Chain of Voltage-gated potassium channel subunit beta-2 (Rattus norvegicus) (P62483 whole entry, looked up): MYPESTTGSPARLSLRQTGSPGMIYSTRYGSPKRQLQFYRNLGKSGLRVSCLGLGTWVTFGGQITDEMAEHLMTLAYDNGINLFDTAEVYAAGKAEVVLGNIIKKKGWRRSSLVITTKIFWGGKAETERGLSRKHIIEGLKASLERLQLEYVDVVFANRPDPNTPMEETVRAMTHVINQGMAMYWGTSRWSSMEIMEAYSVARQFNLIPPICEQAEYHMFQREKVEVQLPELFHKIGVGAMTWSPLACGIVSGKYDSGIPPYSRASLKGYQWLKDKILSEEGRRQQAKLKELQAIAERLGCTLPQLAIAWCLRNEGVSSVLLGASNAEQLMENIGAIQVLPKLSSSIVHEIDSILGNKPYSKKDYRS
The target is the same in assay [6]. The experiment in a line: KvBeta positive modulators, primary screen, biochemical, NADPH fluorescence (AID 623;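 active means NADPH fluorescence slope more negative than the mean of all samples by about 3 SD, 99.7% confidence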;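 further: fluorescence intensity change per second fitted from 20 to 320 s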). The conditions noted are these: Recombinant KvBeta, NADPH fluorescence decrease slope, 10 min; at 10 µM; stronger effect = lower value.
The target in assay [7] is Alpha-2C adrenergic receptor (Homo sapiens) (UniProt P18825). As to the kind of experiment: modulators of alpha2C/GIRK thallium flux, primary screen, cell-based, HEK293 alpha2C/GIRK1/2 (AID 624;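 active means fluorescence slope after compound addition differing from the mean of all screened samples at 99.7% confidence, in either direction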;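 further: slope of fluorescence ratio to pre-addition baseline per second over 15 to 24 s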). The conditions noted are these: thallium flux BTC fluorescence, at 10 µM, actives lie on both sides.
Chain of Alpha-2C adrenergic receptor (Homo sapiens) (P18825 whole entry, looked up): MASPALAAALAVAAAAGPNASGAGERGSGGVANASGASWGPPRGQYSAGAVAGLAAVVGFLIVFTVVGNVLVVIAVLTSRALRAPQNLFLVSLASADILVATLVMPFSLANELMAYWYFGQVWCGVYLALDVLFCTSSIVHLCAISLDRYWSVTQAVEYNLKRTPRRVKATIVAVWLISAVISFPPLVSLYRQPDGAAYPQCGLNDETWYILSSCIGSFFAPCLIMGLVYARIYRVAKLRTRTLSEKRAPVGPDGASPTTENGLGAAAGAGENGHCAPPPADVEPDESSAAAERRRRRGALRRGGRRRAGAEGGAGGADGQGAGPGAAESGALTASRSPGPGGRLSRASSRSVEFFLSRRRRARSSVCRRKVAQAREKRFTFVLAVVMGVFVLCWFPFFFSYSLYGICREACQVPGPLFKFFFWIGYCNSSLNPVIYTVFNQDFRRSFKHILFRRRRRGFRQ
The nature of assay [8]: inhibitors of larval lipid processing in zebrafish, primary screen, whole organism, PED6 fluorescence, gall bladder and intestine (AID 686;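 active means a full or partial loss of lipid-probe fluorescence in the fish gall bladder, intestine or both, judged by eye; inactive means no fluorescence loss, or compound toxic to the fish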;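 further: larvae 5 to 7 days old with five fish per well; signal comes from phospholipase A2 cleavage of quenched PED6 carried via bile; overnight exposure to compound and PED6 before scoring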). The conditions noted are these: Zebrafish larvae PED6 lipid processing, fluorescence scoring; screened at 20 µM (by protocol). Put shortly: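 Also added: quenched phospholipase substrate PED6, 100 nM final, ingested by larvae; System: zebrafish larvae, 5-7 d; Quantity: 5 larvae per well; Compound: 20 µM single dose; Schedule: overnight compound and PED6 incubation; Read-out: visual per-well fluorescence inhibition score; Measured by: By-eye fluorescence microscopy; Medium: E3.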

Assay [9] is described as follows: inhibitors of Chlamydomonas gravitaxis, primary screen, whole organism, Chlamydomonas reinhardtii, WT vs cilia-less mutant, absorbance, 96-well (AID 463189;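 active means inhibition at or above 50% relative to wild type and mutant plate controls; inactive means inhibition below 50%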;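 further: 0% = wild type cc124 cells in DMSO and 100% = ciliumless bld1 mutant cells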). The conditions noted are these: OD600 absorbance, 2 days, at 10 µM, stronger effect = higher value.
Setting [10] is: measured here: cell density z-score.
The mark [11] stands for this setting: measured here: nuclear c-Myc green intensity z-score.
Where [12] appears, read: measured here: nuclear pErk red intensity z-score, stronger effect = higher value.

By inhibition is commonly meant the drop in the measured response relative to a control, in per cent. `Nc1nonc1-c1noc(N2CCOCC2)n1`: the cell count in [1] stood at 306. Also, the inhibition was -10.9% (inactive) in [1], -42.1% (inactive) in [2], -12.3% (inactive) in assay [4] and 17.1% (inactive) in [9]. The compound further came in with a nuclei count in [2] of 106%. Moreover, the z-score in [3] (setting [10]) is 0.592; in assay [3] (setting [11]), 0.125; in assay [3] (setting [12]), 0.227. In addition, the fluorescence slope in [5] is -0.281 (inactive). The NADPH fluorescence slope in assay [6] is 1e-05 (inactive). Besides, the slope in assay [7] was 0.00528 (inactive). Also, the compound was called inactive in assay [8].

Take `COc1ccc(C2C(C#N)=C(N)Oc3n[nH]c(C)c32)cc1CSc1ccccn1` (stereo not given): the cell count in [1] was found to be 648. Besides, the inhibition is -1.9% (inactive) in [1], 9.1% (inactive) in assay [2], -5.62% (inactive) in [4] and -9.39% (inactive) in [9]. This compound gave a nuclei count in assay [2] of 168%. The z-score in [3] (setting [10]) is -0.678; in assay [3] (setting [11]), 1.17; in [3] (setting [12]), -0.733. For the same compound, the fluorescence slope in assay [5] was -0.412 (inactive). Moreover, the NADPH fluorescence slope in assay [6] was -3.1e-05 (inactive). The slope in assay [7] was 0.00563 (inactive). Further, the result in assay [8] was inactive.

Consider `OC(CNCCCN1CCCCC1)COc1ccccc1` (stereo not given), for which the cell count in assay [1] worked out at 630. Also, the inhibition in [1] was -6.2% (inactive); in assay [2] it was -169% (inactive); in assay [4], 17% (inactive); in [9] it was 5.42% (inactive). Moreover, the nuclei count in assay [2] stood at 178%. The values for the z-score in assay [3] (setting [10]), in assay [3] (setting [11]) and in assay [3] (setting [12]) were -0.145, 0.177 and 0.518, respectively. The fluorescence slope in assay [5] is -0.512 (inactive). Also, the NADPH fluorescence slope in [6] is -7.1e-05 (inactive). Further, the slope in assay [7] was 0.00429 (inactive). Moreover, in assay [8], the compound was called inactive.

In the case of `COc1ccccc1N1CCN(C2CCN(C(=O)c3cc(OC)c(OC)c(OC)c3)CC2)CC1`, the cell count in assay [1] is 454. For the same compound, the inhibition was -8.3% (inactive) in [1], -122% (inactive) in [2], -3.95% (inactive) in [4] and -0.971% (inactive) in [9]. In assay [2], this compound came in with a nuclei count of 170%. Further, the z-score in assay [3] (setting [10]) is 0.498; in [3] (setting [11]), -1.6; in assay [3] (setting [12]), 1.25. The fluorescence slope in [5] was -0.32 (inactive). Further, the NADPH fluorescence slope in assay [6] is 2.2e-05 (inactive). Besides, the slope in [7] was 0.0055 (inactive). Moreover, the call in [8] was inactive.

As to `O=S1(=O)C[C@@H](N2CCOCC2)[C@H](N2CCOCC2)C1`, the cell count in assay [1] was determined as 513. Also, the inhibition was 3.1% (inactive) in assay [1], -110% (inactive) in assay [2], -3.5% (inactive) in assay [4] and 3.28% (inactive) in assay [9]. For the same compound, in assay [2], the nuclei count worked out at 133%. Also, the z-score was -0.578 in assay [3] (setting [10]), 0.935 in assay [3] (setting [11]) and 0.179 in assay [3] (setting [12]). In addition, the fluorescence slope in assay [5] was -0.462 (inactive). The NADPH fluorescence slope in [6] is -7.3e-05 (inactive). Moreover, the slope in [7] is 0.00558 (inactive). Further, in [8], the outcome was inactive.

In the case of `Cc1nn(-c2ccccc2)c2c1C(c1ccc(F)cc1F)C(C#N)=C(N)O2` (stereo not given), in [1], the cell count was found to be 611. Further, the inhibition in assay [1] was -19.6% (inactive); in [2], 17.2% (inactive); in assay [4], 19.1% (inactive); in assay [9], 18.8% (inactive). The nuclei count in [2] was 184%. Besides, the z-score in assay [3] (setting [10]) was 0.29; in assay [3] (setting [11]) it was -0.619; in [3] (setting [12]), 0.392. The fluorescence slope in assay [5] is -0.41 (inactive). Further, the NADPH fluorescence slope in assay [6] is -2.3e-05 (inactive). For the same compound, the slope in assay [7] was 0.00636 (inactive). Also, in assay [8], the outcome was inactive.

For the compound `Cc1cc(C)n(C(=O)CSc2nc3ccccc3o2)n1`, in assay [1], the cell count came out at 551. Further, the inhibition in [1] was -6.6% (inactive); in [2], -100% (inactive); in [4], 19.8% (inactive); in assay [9] it was 25.1% (inactive). Further, the nuclei count in [2] came out at 138%. The z-score in assay [3] (setting [10]) is 0.355; in assay [3] (setting [11]), 0.587; in assay [3] (setting [12]), 0.0282. The fluorescence slope in assay [5] was -0.488 (inactive). For the same compound, the NADPH fluorescence slope in [6] was -4.3e-05 (inactive). Further, in assay [7], the slope is 0.00455 (inactive). Also, in assay [8], the compound was classed as inactive.

Take `CC(C)N1CC=C2C(C#N)=C(N)C(C#N)(C#N)C(c3ccccc3)C2C1` (stereo not given): the cell count in assay [1] was determined as 535. Besides, the inhibition is -3.2% (inactive) in assay [1], -126% (inactive) in assay [2], 68.6% (inactive) in [4] and 11.1% (inactive) in [9]. Besides, the nuclei count in assay [2] stood at 218%. For the same compound, the z-score in assay [3] (setting [10]) worked out at 0.674; in assay [3] (setting [11]) it was 3.57; in assay [3] (setting [12]), 1.58. Also, in [5], the fluorescence slope is -0.366 (inactive). For the same compound, in assay [6], the NADPH fluorescence slope was -2.3e-05 (inactive). The slope in [7] is 0.000192 (inactive). For the same compound, the outcome in assay [8] was inactive.

In the case of `CCOC(=O)c1[nH]c2cc3c(cc2c1NC(=O)CN1CCc2ccccc2C1)OCO3`, the cell count in assay [1] is 523. Moreover, the inhibition is 0.1% (inactive) in assay [1], -11.1% (inactive) in assay [2], -1.75% (inactive) in assay [4] and 25.5% (inactive) in assay [9]. Moreover, in [2], the nuclei count worked out at 104%. Besides, the values for the z-score in assay [3] (setting [10]), in assay [3] (setting [11]) and in assay [3] (setting [12]) were -0.283, -0.223 and -0.654, respectively. Moreover, the fluorescence slope in assay [5] is -0.248 (inactive). Further, the NADPH fluorescence slope in [6] was -1e-07 (inactive). Besides, the slope in assay [7] is 0.00381 (inactive). Moreover, the outcome in [8] was inactive.

Consider `COc1cc([C@@H]2[C@H]3CNCC=C3C(C#N)=C(N)C2(C#N)C#N)ccc1OC(C)C`, for which, in [1], the cell count came to 520. In addition, the inhibition in [1] is -3.4% (inactive); in [2] it was -13.2% (inactive); in [4], 2.46% (inactive); in assay [9], -1.69% (inactive). For the same compound, the nuclei count in [2] was 156%. Moreover, the z-score in assay [3] (setting [10]) is -0.404; in [3] (setting [11]), -0.17; in assay [3] (setting [12]) it was -2.38. In [5], the fluorescence slope was -0.251 (inactive). The NADPH fluorescence slope in [6] was 7.5e-06 (inactive). In addition, the slope in assay [7] was 0.00559 (inactive). For the same compound, the compound was called inactive in [8].
